CRFR2-BP ag = agonists of human CRF-binding protein/CRF-R2 receptor complex; HEK293 CRF-R2/CRF-BP, calcium dye fluorescence (FLIPR); percent of saturating CRF peptide response; activation, % at 13.2 µM; 350,000 tested, 0.46% active; AID 588473;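 active = activation of at least 50%, plus an integration ratio under a set limit after plate pattern correction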;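 also: plate controls were neutral control wells without compound for no effect and CRF at EC100 for full effect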
DDE Tn6 FP inh = disrupts Tn6 cyclic peptide binding to fibrin D-Dimer-E complex; Fibrin DD(E) TRITC-Tn6 fluorescence polarization displacement; inhibition, % at 8.3 µM; 370,000 tested, 0.21% active; AID 720509;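 active = inhibition above a per-campaign cutoff: mean of compounds within control limits plus 3 SD, cut at about 15% in these data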;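 also: 0% = median of all compound wells on the plate and 100% = blocking peptide control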
Target sequence (P02675 whole entry, looked up): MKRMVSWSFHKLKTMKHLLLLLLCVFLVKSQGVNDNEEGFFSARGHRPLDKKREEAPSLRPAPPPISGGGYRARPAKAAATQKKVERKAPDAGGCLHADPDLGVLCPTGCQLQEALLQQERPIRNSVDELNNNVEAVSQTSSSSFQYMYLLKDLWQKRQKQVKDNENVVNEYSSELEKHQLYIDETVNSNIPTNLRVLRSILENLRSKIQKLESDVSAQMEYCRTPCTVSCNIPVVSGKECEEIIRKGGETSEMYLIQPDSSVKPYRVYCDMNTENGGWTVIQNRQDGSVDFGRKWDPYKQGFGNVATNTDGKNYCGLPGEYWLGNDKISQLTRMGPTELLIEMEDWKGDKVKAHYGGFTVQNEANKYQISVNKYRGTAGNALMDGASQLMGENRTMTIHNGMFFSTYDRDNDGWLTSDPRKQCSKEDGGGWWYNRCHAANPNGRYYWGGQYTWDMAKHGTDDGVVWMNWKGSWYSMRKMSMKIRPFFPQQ
CRFBP-R2 block = blocks CRF-induced signaling of the CRF-BP/CRF-R2 complex; 350,000 tested, 0.59% active; inhibition, % at 11.8 µM; AID 588475; HEK293 CRF-R2/CRF-BP, CRF-induced calcium fluorescence;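 active = inhibition of the ligand-induced calcium signal above about 50% at the single tested concentration, limit read from the data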
DDE Tn7 FP inh = disrupts Tn7 cyclic peptide binding to fibrin D-Dimer-E complex. P02675. FP displacement of FITC-Tn7 peptide from fibrin DD(E); 0% = median of compound wells per plate. inhibition, % at 8.3 µM. 370,000 tested, 0.13% active;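 active = inhibition above the mean of compounds falling within the control limits plus 3 SD of them, cut at about 14% in these data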;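 also: 0% = plate median of compound wells and 100% = 10 µM Aha-Tn7 peptide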
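System: human fibrin DD(E); quantity: Fibrin-DD(E) at 2 µM final; also added: fluorescent Tn7 probe at 0.1 µM; compound dosing: single nominal test concentration of 8.3 µM per compound; schedule: 10 min preincubation, 3 h with tracer, room temperature; detection: fluorescence polarization of the labelled Tn7 tracer; repeats: one replicate per compound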
Numbers without * were called inactive; . = no result shown. Only some compounds are listed: those with a hit (about 1.2% of all), similar ones and a draw of the others.

SMILES	CRFR2-BP ag	DDE Tn6 FP inh	CRFBP-R2 block	DDE Tn7 FP inh
COC(=O)[C@]12C[C@H](CC(=O)N3CCN(C(=O)C4CC4)CC3)C(=O)N(CCc3ccc(OC)c(OC)c3)C1=C[C@H](C1CCCC1)O[C@@H]2C	.	-1	.	0
CCc1cccc(NC(=S)N(CCCN2CCOCC2)C(C)c2cc3cccc(OC)c3o2)c1 (stereo not drawn)	-1	5	77*	12
N=C1/C(=C/c2coc3ccccc3c2=O)C(=O)N=C2SC(c3ccco3)=NN12	168*	.	-105	.
COc1cc(/C=C2\SC(=S)N(NS(=O)(=O)c3ccccc3)C2=O)ccc1O	27	-16	-36	-9
CC(OC(=O)c1ccc(S(=O)(=O)NCc2ccco2)cc1)C(=O)Nc1ccc(Cl)cn1 (stereo not drawn)	99*	-4	-218	7
O=C1c2ccccc2-c2onc3ccc(NCCCn4ccnc4)c1c23	194*	.	-166	.
O=[N+]([O-])c1ccc(/C=C/C2=NN(c3ccccc3)C(c3ccco3)C2)cc1 (stereo not drawn)	182*	-3	-174	1
CNc1nc(-c2c(C)[nH]c3ccc(OC)cc23)cs1	8	1	88*	7
O=C1OC/C(=C(/O)c2ccc(Cl)cc2)C1=O	-1	1	2	2
Cc1ccc(CN2CCN(/N=C/C(Br)=C\c3ccccc3)CC2)cc1	129*	-1	-74	1
CCN(c1ccccc1)S(=O)(=O)c1cc(NC(=O)Nc2ccccc2C#N)ccc1Cl	9	6	-7	-2
O=C(Nc1cc(Br)ccc1O)c1cc(-c2ccc3c(c2)OCO3)on1	-2	-8	70*	-3
CCOC(=O)c1c(N)sc(C(=O)N2CCCCC2)c1C	0	-3	61*	1
Cc1cccc(CSC(=N)N)c1	-2	-6	3	7
O=C1/C(=C/c2cccnc2)SC(=S)N1NS(=O)(=O)c1ccccc1	-2	6	23	0
O=c1c2ccccc2nc2n1-c1ccccc1CCC2	1	0	4	8
COc1ccc(/C=C2\SC(=S)N(CC(=O)NCCO)C2=O)cc1	1	-5	60*	-1
CC(CNC(=O)CN1C(=O)C(=O)N(C2CCCC2)C1=O)c1ccccc1 (stereo not drawn)	-2	1	-5	0
CCOC(=O)c1sc(NC(=O)CN(CC(C)C)CC(C)C)c(C(=O)OCC)c1C	-1	0	74*	1
O=C(O)c1cc(-c2ccc(/C=C3/SC(=S)N(Cc4ccccc4)C3=O)o2)ccc1Cl	209*	0	-235	-4
CC1CC(C)CN(CCCCOc2ccc([N+](=O)[O-])cc2)C1 (stereo not drawn)	2	2	-5	-3
COC(=O)c1ccc(/C(O)=C(\C#N)c2nc3ccccc3s2)cc1	43	-3	51*	11
COc1ccc(NC(=O)Nc2ccc3c(c2)OCO3)c(C)c1	-1	3	53*	1
Cc1cc(N2CCCC2)ccc1/C=C1\NC(=S)N(C)C1=O	169*	-7	-197	-11
O=C(O)CC(C(=O)O)N1C(=O)/C(=C/C=C/c2ccco2)SC1=S (stereo not drawn)	-1	-2	3	9
SMILES	CRFR2-BP ag	DDE Tn6 FP inh	CRFBP-R2 block	DDE Tn7 FP inh
CCOC(=O)C1=C(C)N=c2s/c(=C\c3ccc(O)c([N+](=O)[O-])c3)c(=O)n2C1c1ccccc1OC (stereo not drawn)	-1	3	30	-1
COc1ccccc1-c1cc(C(=O)NN)[nH]n1	-1	3	57*	5
COc1ccc(OC)c(N(CC(=O)N2CCN(Cc3ccccc3)CC2)S(C)(=O)=O)c1	0	4	-10	-4
O=C(NNC(=O)c1oc2ccccc2c1-n1cccc1)c1ccco1	-3	-6	97*	0
Cc1cc(C)c(OCCN(C)Cc2ccccc2)c(Br)c1	0	-5	87*	-3
C[C@@H]1C=CCCO[C@]12C(=O)N(Cc1ccc(Br)cc1)c1cccc(Br)c12	.	-3	.	6
COc1ccc(/C=N/NC(=O)c2ccccc2NC(=O)c2ccco2)c(OC)c1	-3	0	111*	6
N#C/C(=C/c1ccccc1)C(=O)NCc1ccccc1	-2	-3	-31	-2
O=C(O)c1ccc(/C=N/Nc2cccc(C(F)(F)F)c2)cc1	0	0	76*	2
Cc1c(Cl)cccc1NC(=O)C1=COCCO1	-1	0	1	6
O=C(CCc1nnc2ccc(NCc3ccco3)nn12)N1CCCCC1	2	8	-3	2
